Laboratory results from ChEMBL document CHEMBL2177069, “Novel peptidomimetic compounds containing redox active chalcogens and quinones as potential anticancer agents” (Eur J Med Chem, 2012).
Active and inactive are the calls of the source. No cut-off for these calls is given here.

Assays:
[1] = test system: HUVEC; assay: Induction of oxidative stress in human HUVEC cells assessed as increase in superoxide free radical production after 1 hr by DHE-based by fluorescence spectrophotometric analysis; format: cell-based
Method in brief: (§1)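 Cells were seeded at 10^5 per well and given graded compound concentrations for 1 h. They were then loaded with DHE or DCF probe for 30 min in the dark. Fluorescence was read immediately: DHE ex 540/em 600 nm; DCF ex 485/em 528 nm. Results were expressed as arbitrary units per 10^5 cells.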

[2] = test system: HUVEC; assay: Induction of oxidative stress in human HUVEC cells assessed as increase in hydrogen peroxide free radical production after 1 hr by DCF-based fluorescence spectrophotometric analysis; format: cell-based; method in brief: as §1
[3] = test system: A-431; assay: Induction of oxidative stress in human A431 cells assessed as increase in superoxide free radical production after 1 hr by DHE-based by fluorescence spectrophotometric analysis; format: functional, cell-based; method in brief: as §1
[4] = test system: A-431; assay: Induction of oxidative stress in human A431 cells assessed as increase in hydrogen peroxide free radical production after 1 hr by DCF-based fluorescence spectrophotometric analysis; format: functional, cell-based; method in brief: as §1
[5] = test system: K562; assay: Cytotoxicity against human K562 cells; format: functional
[6] = test system: MCF7; assay: Induction of Cell cycle arrest in human MCF7 cells assessed as G2/M phase cells at IC50 concentration after 24 hrs by PI-staining based flow cytometric analysis (reference value: 13%); format: functional
Method in brief: (§2)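 MCF-7 cells (10^6) were treated for 24 h, with methanol as the vehicle control. Cells were fixed in cold 70% methanol at 4 °C for one day, washed with PBS, and permeabilized with 0.1% saponin in PBS. They were stained with propidium iodide plus RNase for 30 min. DNA content was read by flow cytometry, giving percentages of cells per cell-cycle phase.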

[7] = test system: MCF7; assay: Induction of Cell cycle arrest in human MCF7 cells assessed as S phase cells at IC50 concentration after 24 hrs by PI-staining based flow cytometric analysis (reference value: 19%); format: functional; method in brief: as §2
[8] = test system: MCF7; assay: Induction of Cell cycle arrest in human MCF7 cells assessed as G0/1 phase cells at IC50 concentration after 24 hrs by PI-staining based flow cytometric analysis (reference value: 68%); format: functional; method in brief: as §2
[9] = test system: MCF7; assay: Induction of oxidative stress in human MCF7 cells assessed as decrease in GSH level at 5 uM after 1 hr by DTNB assay relative to control; format: functional; parameters: scale not given: the % may be the effect or the level left
Method in brief: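 MCF-7 cells (10^6) were treated for 1 h at 37 °C, trypsinized, and washed twice with cold PBS. GSH was extracted with chilled 5% metaphosphoric acid at 4 °C for 2 h, then the lysate was centrifuged. Supernatant was mixed with 0.2 M sodium phosphate pH 8.0 and 0.04 mM DTNB for 10 min at room temperature. Absorbance was read at 412 nm against a reagent blank, and GSH was quantified from a standard curve.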

Structure (SMILES)	Activity [1]	Activity [2]	Activity [3]	Activity [4]	GI50 [5] [µM]	LC50 [5] [µM]	TGI ([5]; read-out: pTGI) [µM]	Activity [6] [%]	Activity [7] [%]	Activity [8] [%]	Activity [9] [%]
CC1=C(SCCC(=O)OC(C[Se]C2=C(C)C(=O)c3ccccc3C2=O)C(=O)NCCCCCC(=O)OCc2ccccc2)C(=O)c2ccccc2C1=O (stereo not drawn)	Non-toxic	Non-toxic	Active	Active	3.02	> 100	> 100				
CC1=C([Se]CC(OC(=O)[C@@H](CO)NC(=O)OC(C)(C)C)C(=O)NC(C)(C)C)C(=O)c2ccccc2C1=O (stereo partly drawn)					1.35	> 100		12	7.7	80	59
